Published values from different studies.
Compare with care: the assays were run in different laboratories.
USP51: Ubiquitin carboxyl-terminal hydrolase 51 (USP51, Homo sapiens, UniProt Q70EK9)
CA12: Carbonic anhydrase 12 (CA12, Homo sapiens, UniProt O43570)
SLC6A3: Sodium-dependent dopamine transporter (SLC6A3, Homo sapiens, UniProt Q01959)
DRD3: D(3) dopamine receptor (DRD3, Homo sapiens, UniProt P35462)

SMILES	target	test	system	setting	inhibition [%]
CC(C)Oc1ccc2c(=O)c(-c3ccccc3)coc2c1	USP51	enzyme activity, inhibitor		5 µM	43
CCOC(=O)C1CSc2[nH]c(=O)sc2C1c1cn(-c2ccccc2)nc1-c1ccc(Br)cc1 (stereo not drawn)	CA12	enzyme activity, inhibitor, absorbance		10 µM	81
Nc1[nH]cnc2ncnc1-2	USP51	enzyme activity, inhibitor		5 µM	33
Cc1ccc(-c2nn(-c3ccccc3)cc2C2c3sc(=O)[nH]c3SC3C(=O)N(c4ccccc4)C(=O)C32)cc1 (stereo not drawn)	CA12	enzyme activity, inhibitor, absorbance		10 µM	73.9
Clc1ccc(C(c2ccc(Cl)cc2)c2nnnn2CCCCN2CCC(c3ccccc3)CC2)cc1	SLC6A3	transporter uptake, inhibitor	HEK293	1 µM	90.1
O=C(NCCN1CCN(C(=O)c2ccccc2)CC1)C(=O)Nc1ccccc1	DRD3	enzyme activity, inhibitor		10 µM	-26.2
C[Se]CC[C@H](N)C(=O)O	USP51	enzyme activity, inhibitor		5 µM	34
CCOC(=O)C1CSc2[nH]c(=O)sc2C1c1cn(-c2ccccc2)nc1-c1ccccc1 (stereo not drawn)	CA12	enzyme activity, inhibitor, absorbance		10 nM	10.6
O=C1c2cccc(O)c2C(=O)c2c(O)cccc21	USP51	enzyme activity, inhibitor		5 µM	14
CCN(CC)CCNC(=O)c1c(C)[nH]c(/C=C2\C(=O)Nc3ccc(F)cc32)c1C	Tyrosine-protein kinase Lyn (Lyn, Mus musculus, UniProt P25911)	enzyme activity, inhibitor		0.3 µM	40
O=C(c1ccc(Cl)cc1)N(Cc1ccccc1)C1CCCCC1	SLC6A3	cell-free assay		10 µM	48.8
Clc1ccc(C(c2ccc(Cl)cc2)c2nnnn2CCCCN2CCC(Cc3ccccc3)CC2)cc1	SLC6A3	transporter uptake, inhibitor	HEK293	1 µM	78.5
Cc1cc(C)cc(NC(=O)CN2CCN(C(=O)c3ccco3)CC2)c1	DRD3	enzyme activity, inhibitor		10 µM	-32.1
Fc1ccc(C(c2ccc(F)cc2)c2nnnn2CCCCN2CCC(c3ccccc3)CC2)cc1	SLC6A3	transporter uptake, inhibitor	HEK293	1 µM	94.6
N#CC1CSc2[nH]c(=O)sc2C1c1cn(-c2ccccc2)nc1-c1ccc(Br)cc1 (stereo not drawn)	CA12	enzyme activity, inhibitor, absorbance		0.1 µM	40.6
Cc1ccc(C(C)C)c(OCC(O)CN2CCN(c3ccccc3F)CC2)c1 (stereo not drawn)	DRD3	enzyme activity, inhibitor		10 µM	20.4
Clc1ccc(CC2CCN(CCCCn3nnnc3C(c3ccccc3)c3ccccc3)CC2)cc1Cl	SLC6A3	transporter uptake, inhibitor	HEK293	1 µM	67.7
O=C1/C(=C2\Nc3ccccc3C2=O)Nc2ccccc21	USP51	enzyme activity, inhibitor		5 µM	36
CCc1ccc(N2CCN(CC(O)COc3ccc(C(C)=O)cc3OC)CC2)cc1 (stereo not drawn)	DRD3	enzyme activity, inhibitor		10 µM	2.9
CCCCC/C=C\C/C=C\CCCCCCCC(=O)O	USP51	enzyme activity, inhibitor		5 µM	100
O=C1C2CCCN2C(=O)N1CCCCN1CCN(c2cccc(Cl)c2)CC1 (stereo not drawn)	DRD3	enzyme activity, inhibitor		10 µM	63.4
